Measurements as given in ChEMBL document CHEMBL4138207, “Phenolic Substances from Ocimum Species Enhance Glucose-Stimulated Insulin Secretion and Modulate the Expression of Key Insulin Regulatory Genes in Mice Pancreatic Islets” (J Nat Prod, 2017).
The source made the active and inactive calls. No cut-off for these calls is given here.

Key:
[1] = test system: Pancreatic islet; assay: Upregulation of INS2 mRNA expression in NMRI mouse pancreatic islets at 10^-8 M after 72 hrs by Taqman-based qRT-PCR analysis; type: functional, cell-based
How it was run: (§1)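 Female NMRI mouse islets were exposed 72 h to compound at 10−8 M in RPMI with 11.1 mM glucose. Islets from 2–3 mice (180–200) were pooled for Trizol RNA extraction. Reverse transcription and 14-cycle preamplification preceded TaqMan real-time PCR. Data were normalized to the geometric mean of 18S and Hprt1 by the (1+efficiency)−ΔCT method and expressed as fold versus untreated control. Samples were run in triplicate, each measured in triplicate.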

[2] = Induction of 16.7 mM glucose-stimulated insulin secretion in NMRI mouse pancreatic islets at 10^-6 M after 60 mins by radioimmunoassay relative to 16.7 mM glucose control; type: functional, Pancreatic islet
How it was run: (§2)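 Female NMRI mouse islets, cultured overnight, were preincubated 30 min in KRB with 3.3 mM glucose and 0.1% BSA. Single islets were then incubated 60 min at 37 °C in HEPES-KRB (pH 7.4) with 16.7 mM glucose plus compound at 10−10, 10−8 or 10−6 M, diluted from 10−4 M aqueous stock. Medium insulin was measured by RIA and expressed as fold of the 16.7 mM glucose control; 24 replicates.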

[3] = Induction of 16.7 mM glucose-stimulated insulin secretion in NMRI mouse pancreatic islets at 10^-8 M after 60 mins by radioimmunoassay relative to 16.7 mM glucose control; type: functional, Pancreatic islet; how it was run: as §2
[4] = test system: Pancreatic islet; assay: Induction of 16.7 mM glucose-stimulated insulin secretion in NMRI mouse pancreatic islets at 10^-6 M after 60 mins by radioimmunoassay; type: functional, cell-based
How it was run: (§3)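 Islets from adult female NMRI mice (22–25 g), collagenase-isolated and cultured overnight in RPMI 1640 (11.1 mM glucose, 10% FCS) at 37 °C. After 30 min preincubation in KRB with 3.3 mM glucose and 0.1% BSA, single islets were incubated 60 min at 37 °C in HEPES-KRB (pH 7.4) at 3.3, 6.6, 11.1 or 16.7 mM glucose ± compound at 10−6 M. Insulin in the medium was measured by RIA, reported in ng/mL; n = 16 per treatment.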

[5] = test system: Pancreatic islet; assay: Upregulation of IRS1 mRNA expression in NMRI mouse pancreatic islets at 10^-8 M after 72 hrs by Taqman-based qRT-PCR analysis; type: functional, cell-based; how it was run: as §1
[6] = Induction of 6.6 mM glucose-stimulated insulin secretion in NMRI mouse pancreatic islets at 10^-6 M after 60 mins by radioimmunoassay; type: cell-based; details: pancreatic islet, 1 h, 1 µM; how it was run: as §3
[7] = Induction of 16.7 mM glucose-stimulated insulin secretion in NMRI mouse pancreatic islets at 10^-10 M after 60 mins by radioimmunoassay relative to 16.7 mM glucose control; type: functional, Pancreatic islet; how it was run: as §2
[8] = test system: Pancreatic islet; assay: Upregulation of […] mRNA expression in NMRI mouse pancreatic islets at 10^-8 M after 72 hrs by Taqman-based qRT-PCR analysis; type: functional, cell-based; how it was run: as §1
[9] = test system: Pancreatic islet; assay: Upregulation of INSR mRNA expression in NMRI mouse pancreatic islets at 10^-8 M after 72 hrs by Taqman-based qRT-PCR analysis; type: functional, cell-based; how it was run: as §1
[10] = Induction of 3.3 mM glucose-stimulated insulin secretion in NMRI mouse pancreatic islets at 10^-8 M pretreated for 72 hrs in presence of 11.1 mM glucose followed by 3.3 mM glucose stimulation after 60 mins by radioimmunoassay; type: cell-based; details: pancreatic islet, 1 h, 0.01 µM
How it was run: (§4)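 Islets from female NMRI mice were cultured 72 h in RPMI with 11.1 mM glucose and 10% FCS, ± compound at 10−8 M final. They were rinsed and preincubated 30 min in KRB with 3.3 mM glucose and 0.1% BSA. Single islets were then stimulated 60 min at 37 °C with 3.3 or 16.7 mM glucose. Insulin was measured by RIA as fold of the 16.7 mM glucose control; 24 replicates.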

[11] = Induction of 16.7 mM glucose-stimulated insulin secretion in NMRI mouse pancreatic islets at 10^-8 M pretreated for 72 hrs in presence of 11.1 mM glucose followed by 16.7 mM glucose stimulation after 60 mins by radioimmunoassay relative to 16.7 mM glucose control; type: functional, Pancreatic islet; how it was run: as §4
[12] = test system: Pancreatic islet; assay: Upregulation of INS1 mRNA expression in NMRI mouse pancreatic islets at 10^-8 M after 72 hrs by Taqman-based qRT-PCR analysis; type: functional, cell-based; how it was run: as §1
[13] = test system: Pancreatic islet; assay: Upregulation of GLUT2 mRNA expression in NMRI mouse pancreatic islets at 10^-8 M after 72 hrs by Taqman-based qRT-PCR analysis; type: functional, cell-based; how it was run: as §1
[14] = test system: Pancreatic islet; assay: Upregulation of GCGR mRNA expression in NMRI mouse pancreatic islets at 10^-8 M after 72 hrs by Taqman-based qRT-PCR analysis; type: functional, cell-based; how it was run: as §1
[15] = test system: Pancreatic islet; assay: Upregulation of PDX1 mRNA expression in NMRI mouse pancreatic islets at 10^-8 M after 72 hrs by Taqman-based qRT-PCR analysis; type: functional, cell-based; how it was run: as §1
[16] = Induction of 3.3 mM glucose-stimulated insulin secretion in NMRI mouse pancreatic islets at 10^-6 M after 60 mins by radioimmunoassay; type: cell-based; details: pancreatic islet, 1 h, 1 µM; how it was run: as §3
[17] = test system: Pancreatic islet; assay: (§5) Induction of 11.1 mM glucose-stimulated insulin secretion in NMRI mouse pancreatic islets at 10^-6 M after 60 mins by radioimmunoassay relative to control; type: functional; how it was run: as §3
[18] = as §5; type: functional, Pancreatic islet; how it was run: as §3

Row | Structure (SMILES) | Activity [1] | fold change (FC) [2] | fold change (FC) [3] | Activity [4] | Activity [5] | Activity [6] | fold change (FC) [7] | Activity [8] | Activity [9] | Activity [10] | fold change (FC) [11] | Activity [12] | Activity [13] | Activity [14] | Activity [15] | Activity [16] | Activity [17] | Activity [18]
1 | O=c1cc(-c2ccc(O)cc2)oc2c([C@@H]3O[C@H](CO)[C@@H](O)[C@H](O)[C@H]3O)c(O)c([C@@H]3O[C@H](CO)[C@@H](O)[C@H](O)[C@H]3O)c(O)c12 | inactive | 2.3 | 2.3 | Active | inactive | Non-Toxic | 2.5 | inactive | Active | Non-Toxic | 2.2 | inactive | inactive | inactive | inactive | Non-Toxic | – | –
2 | O=C(O)/C=C/c1ccc(O)c(O)c1 [CAFFEIC ACID] | inactive | 2 | 1.7 | Active | inactive | Non-Toxic | – | Active | inactive | Non-Toxic | 1.5 | inactive | Active | inactive | Active | Non-Toxic | inactive | –
3 | O=C(/C=C/c1ccc(O)c(O)c1)O[C@@H](C(=O)O)[C@@H](O)C(=O)O [CAFTARIC ACID] | Active | 5.5 | 5.1 | Active | inactive | Non-Toxic | 2.8 | inactive | Active | Non-Toxic | 3.2 | Active | inactive | inactive | inactive | Non-Toxic | – | –
4 | O=C(/C=C/c1ccc(O)c(O)c1)O[C@@H](C(=O)O)[C@@H](OC(=O)/C=C/c1ccc(O)c(O)c1)C(=O)O [CICHORIC ACID] | Active | 4.1 | 1.9 | Active | Active | Non-Toxic | 1.8 | inactive | Active | Non-Toxic | 3.5 | Active | inactive | inactive | Active | Non-Toxic | – | –
5 | O=C(/C=C/c1ccc(O)c(O)c1)O[C@H](Cc1ccc(O)c(O)c1)C(=O)O [ROSMARINIC ACID] | Active | 4.9 | 2.8 | Active | Active | Non-Toxic | 3.3 | inactive | Active | Non-Toxic | 3.4 | Active | Active | inactive | Active | Non-Toxic | – | 68%
